Where a SMILES comes first, the peptide text is derived from it. Where no end group is shown, it is not given here. [ ]: non-standard residue; d: D form. pS = N[C@@H](COP(=O)(O)O)C(=O)O

Results on two compounds are retold here after PMC8865373 (Biochemistry, 2021).

Experiment [1] has as its target T1, TAZ2 domain of CBP (residues 1764–1855) (Mus musculus, UniProt P45481).
T1 sequence (P45481 1764-1855): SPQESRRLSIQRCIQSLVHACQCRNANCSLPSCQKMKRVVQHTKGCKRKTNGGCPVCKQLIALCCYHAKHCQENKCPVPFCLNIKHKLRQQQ
Description: Fluorescence anisotropy competition with Alexa594-labeled E7. The settings on record: ratio of fluorescence anisotropy competition KDs. The experiment is classed as binding. The method, boiled down:
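Tracer: Alexa Fluor 594-labelled E7(1–51) C24A/A50C (dye at position 50), 20 nM, in 20 mM Tris, 50 mM NaCl, 1 mM DTT, pH 7.0. It was pre-bound to 0.8 μM TAZ2 (>90% saturation). Unlabelled E7 peptides were titrated in and the anisotropy decrease read at 590/617 nm. Apparent KD came from a competition fit using the tracer KD from direct TAZ2 titration.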
In general terms: Fluorescence polarisation rises when a labelled molecule tumbles more slowly, as on binding a larger partner.

For experiment [2], the target named is TAZ2. The settings on record: doubly-phosphorylated peptide; fluorescence anisotropy and NMR spectroscopy; cited from earlier work.

In the case of `CC(C)C[C@H](NC(=O)[C@H](CCC(N)=O)NC(=O)[C@H](CCC(=O)O)NC(=O)[C@H](Cc1ccc(O)cc1)NC(=O)[C@H](CS)NC(=O)[C@H](Cc1ccc(O)cc1)NC(=O)[C@H](CC(C)C)NC(=O)[C@H](CC(=O)O)NC(=O)[C@@H](NC(=O)[C@@H](NC(=O)[C@@H](N)CCC(=O)O)[C@@H](C)O)[C@@H](C)O)C(=O)N[C@@H](CC(N)=O)C(=O)N[C@@H](CC(=O)O)C(=O)N[C@@H](CO)C(=O)N[C@@H](CO)C(=O)N[C@@H](CCC(=O)O)C(=O)N[C@@H](CCC(=O)O)C(=O)N[C@@H](CCC(=O)O)C(=O)N[C@@H](CC(=O)O)C(=O)N[C@@H](CCC(=O)O)C(=O)O` [CR2(18–37)] (H-ETTDLYCYEQLNDSSEEEDE-OH), the “KD of CR2 relative to the preceding CR1 motif (stronger)” value in experiment [1] is recorded as “seven-fold”.
In the case of “ppE7(1–51): doubly-phosphorylated (S31, S32) HPV16 E7(1–51) peptide (MHGDTPTLHEYMLDLQPETTDLYCYEQLND[pS][pS]EEEDEIDGPAGQAEPDRAH)”, the “binding affinity for TAZ2” value in experiment [2] is “low nanomolar range”.
